Results on 21 compounds are retold here after ChEMBL document CHEMBL3784928, “Development and Characterization of Novel and Selective Inhibitors of Cytochrome P450 CYP26A1, the Human Liver Retinoic Acid Hydroxylase” (J Med Chem, 2016).

In general, IC50 refers to the concentration at which inhibition is half-maximal. A lower IC50 goes with greater potency. Usually inhibition stands for the relative decrease from the control value, in per cent.

The source made the active and inactive calls. The calls are words filed in the database; no cut-off is given here. Bounds are passed on as bounds.

Data set [1] has as its target T1, Cytochrome P450 26B1 (Homo sapiens, UniProt Q9NR63).
T1 sequence (Q9NR63 whole entry): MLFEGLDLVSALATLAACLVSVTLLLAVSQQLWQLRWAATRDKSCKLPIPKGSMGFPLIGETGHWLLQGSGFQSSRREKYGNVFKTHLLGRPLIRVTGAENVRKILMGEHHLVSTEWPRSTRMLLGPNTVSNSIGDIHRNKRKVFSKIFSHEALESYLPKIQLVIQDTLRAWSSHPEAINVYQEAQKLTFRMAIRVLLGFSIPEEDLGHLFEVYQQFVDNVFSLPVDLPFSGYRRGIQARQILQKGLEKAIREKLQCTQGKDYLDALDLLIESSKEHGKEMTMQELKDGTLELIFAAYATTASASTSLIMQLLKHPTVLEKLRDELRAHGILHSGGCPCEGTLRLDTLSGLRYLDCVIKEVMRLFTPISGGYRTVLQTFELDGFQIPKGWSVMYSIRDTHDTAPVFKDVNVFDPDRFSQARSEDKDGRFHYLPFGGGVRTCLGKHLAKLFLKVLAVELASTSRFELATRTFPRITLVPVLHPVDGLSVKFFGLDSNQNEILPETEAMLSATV

Data set [2] concerns the target T2, Cytochrome P450 26A1 (Homo sapiens, UniProt O43174).
T2 sequence (O43174 whole entry): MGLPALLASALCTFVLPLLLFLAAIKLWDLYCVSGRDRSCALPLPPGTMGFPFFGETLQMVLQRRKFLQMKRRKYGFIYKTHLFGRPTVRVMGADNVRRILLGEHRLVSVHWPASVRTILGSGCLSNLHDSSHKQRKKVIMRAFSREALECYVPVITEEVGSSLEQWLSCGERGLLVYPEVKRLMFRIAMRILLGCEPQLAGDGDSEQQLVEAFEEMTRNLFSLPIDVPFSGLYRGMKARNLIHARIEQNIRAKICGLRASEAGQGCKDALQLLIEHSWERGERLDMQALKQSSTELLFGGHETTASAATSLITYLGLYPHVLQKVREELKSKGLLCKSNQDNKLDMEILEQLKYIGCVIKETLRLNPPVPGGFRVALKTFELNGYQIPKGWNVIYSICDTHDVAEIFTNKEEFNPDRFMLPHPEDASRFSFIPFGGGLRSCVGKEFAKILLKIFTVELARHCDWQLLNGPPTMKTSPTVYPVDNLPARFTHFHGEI

The target in another data set is Cytochrome P450 3A4 (Homo sapiens, UniProt P08684).
Chain of Cytochrome P450 3A4 (P08684 whole entry): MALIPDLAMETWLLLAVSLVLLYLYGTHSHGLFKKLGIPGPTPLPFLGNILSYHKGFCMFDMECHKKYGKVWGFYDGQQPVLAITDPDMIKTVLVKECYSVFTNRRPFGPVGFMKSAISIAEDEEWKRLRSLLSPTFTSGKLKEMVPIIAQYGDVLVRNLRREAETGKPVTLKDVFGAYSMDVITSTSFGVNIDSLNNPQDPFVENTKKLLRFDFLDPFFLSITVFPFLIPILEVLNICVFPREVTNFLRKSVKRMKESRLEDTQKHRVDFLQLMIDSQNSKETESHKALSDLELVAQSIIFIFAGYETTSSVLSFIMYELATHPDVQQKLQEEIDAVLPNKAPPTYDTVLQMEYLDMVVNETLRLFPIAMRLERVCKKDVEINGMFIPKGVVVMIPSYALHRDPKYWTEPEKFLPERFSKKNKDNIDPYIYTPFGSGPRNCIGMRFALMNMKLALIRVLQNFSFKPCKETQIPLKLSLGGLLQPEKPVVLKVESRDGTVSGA
A further data set deals with CYP2D6 (Homo sapiens, UniProt P10635). Kind of data set: in vitro. The conditions noted are these: human liver microsomes, probe dextromethorphan.
Chain of CYP2D6 (P10635 whole entry): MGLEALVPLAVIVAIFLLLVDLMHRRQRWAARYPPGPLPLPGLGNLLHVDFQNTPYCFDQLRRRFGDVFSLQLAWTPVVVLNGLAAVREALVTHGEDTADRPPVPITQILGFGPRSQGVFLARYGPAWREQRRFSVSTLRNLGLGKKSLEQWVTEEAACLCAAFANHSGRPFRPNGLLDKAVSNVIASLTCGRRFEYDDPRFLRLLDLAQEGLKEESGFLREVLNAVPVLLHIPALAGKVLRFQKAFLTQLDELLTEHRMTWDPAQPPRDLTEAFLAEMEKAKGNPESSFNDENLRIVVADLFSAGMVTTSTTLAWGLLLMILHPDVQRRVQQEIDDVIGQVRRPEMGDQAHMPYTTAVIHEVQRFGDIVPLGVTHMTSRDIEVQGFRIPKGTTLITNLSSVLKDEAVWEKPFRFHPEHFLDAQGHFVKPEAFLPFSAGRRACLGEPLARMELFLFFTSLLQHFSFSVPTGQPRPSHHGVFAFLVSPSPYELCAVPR
For data set [3], the target named is T3, Retinoic acid receptor (Homo sapiens) (UniProt P13631+P10826+P10276). Nature of the data set: Activation of RAR in human HepG2 cells assessed as upregulation of CYP26A1 mRNA expression at 1 uM after 24 hrs by RT-PCR method. Type of data set: cell-based. In a few lines:
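HepG2 cells kept in DMEM with 10% FBS at 37 °C under 5% CO2. Plated and left to adhere 24 h, then exposed 24 h to 1 μM compound in 0.1% DMSO, with 0.1% DMSO as vehicle control. Triplicate wells. TRI reagent mRNA extraction, cDNA from 1 μg mRNA. CYP26A1 measured by TaqMan RT-PCR multiplexed with GAPDH as housekeeping gene. Fold-difference calculated by the CT method.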

The target of data set [4] is T3, Retinoic acid receptor (Homo sapiens). Kind of data set: Activation of RAR in human HepG2 cells assessed as upregulation of RARbeta mRNA expression at 1 uM after 24 hrs by RT-PCR method. It is filed as cell-based. In a few lines:
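HepG2 cells in DMEM with 10% FBS, 37 °C, 5% CO2, plated 24 h before dosing. Treated 24 h in 2 mL medium at 1 μM in 0.1% DMSO, alongside a 0.1% DMSO vehicle; triplicates. RNA isolated with TRI reagent and cDNA made from 1 μg. TaqMan RT-PCR multiplexed with GAPDH as housekeeping gene; fold change by the C_T method.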

The target in data set [5] is T4, Retinoic acid receptor alpha (Homo sapiens) (UniProt P10276).
T4 sequence (whole entry): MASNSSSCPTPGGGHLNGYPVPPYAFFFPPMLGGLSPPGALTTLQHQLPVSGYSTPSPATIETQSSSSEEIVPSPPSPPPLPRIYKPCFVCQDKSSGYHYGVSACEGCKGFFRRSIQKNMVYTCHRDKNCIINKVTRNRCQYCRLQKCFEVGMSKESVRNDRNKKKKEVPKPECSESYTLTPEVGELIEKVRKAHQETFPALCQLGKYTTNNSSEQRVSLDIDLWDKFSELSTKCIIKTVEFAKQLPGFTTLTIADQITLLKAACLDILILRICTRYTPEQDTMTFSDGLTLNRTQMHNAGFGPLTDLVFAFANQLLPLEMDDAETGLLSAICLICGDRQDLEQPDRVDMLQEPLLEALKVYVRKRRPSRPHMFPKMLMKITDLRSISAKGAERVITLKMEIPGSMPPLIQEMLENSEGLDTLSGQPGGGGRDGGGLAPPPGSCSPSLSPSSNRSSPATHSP
Kind of data set: Activation of human RARalpha at 1 uM by luciferase reporter gene assay. For orientation: In a reporter assay the amount or activity of a reporter protein is the signal.

The target in data set [6] is T2, Cytochrome P450 26A1. Nature of the data set: Inhibition of CYP26A1-mediated atRA metabolism in human HepG2 cells assessed as atRA level in cell media at 1 uM after 24 hrs by LC/MS-MS analysis (reference value: 0.49 +/- 0.33 nM). Type of data set: cell-based. Particulars: hepg2, 24 h.
The target of data set [7] is T1, Cytochrome P450 26B1. Kind of data set: Inhibition of microsomal fraction of human CYP26B1 expressed in Sf9 cells using 9-cis-RA as substrate at 20 uM preincubated for 5 mins followed by NADPH addition measured after 5 mins by HPLC analysis in presence of rat P450 reductase. In a few lines: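 Sf9 microsomes expressing CYP26B1, 5 pmol, preincubated 10 min at room temperature with 10 pmol E. coli-expressed rat P450 reductase. […] Preincubated 5 min at 37 °C, started with 1 mM NADPH (final), run 5 min. 9-cis-4-OH-RA measured by HPLC; activity expressed relative to solvent control.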

Data set [8] can be described thus: Activation of human RARbeta at 1 uM by luciferase reporter gene assay.
The next data set concerns the target CYP3A4 (Homo sapiens, UniProt P08684). Nature of the data set: Inhibition of CYP3A4 in human liver microsomes upto 100 uM using midazolam as substrate by LC-MS/MS analysis in presence of NADPH. It is filed as ADME. Particulars: probe midazolam, read-out: Imax. In a few lines:
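Human liver microsomes incubated with midazolam as the CYP3A4-selective substrate plus inhibitor in 100 mM potassium phosphate buffer. Reaction started with NADPH and quenched with ice-cold acetonitrile. Product formation measured by LC-MS/MS.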
(Microsomes from liver hold many membrane-bound enzymes, among them those of drug oxidation.)

For the next data set, the species on record is Homo sapiens. Kind of data set: Selectivity ratio of IC50 for microsomal fraction of human CYP26B1 to IC50 for microsomal fraction of human CYP26A1.

T3 sequence (P10826 whole entry, looked up, one chain of several): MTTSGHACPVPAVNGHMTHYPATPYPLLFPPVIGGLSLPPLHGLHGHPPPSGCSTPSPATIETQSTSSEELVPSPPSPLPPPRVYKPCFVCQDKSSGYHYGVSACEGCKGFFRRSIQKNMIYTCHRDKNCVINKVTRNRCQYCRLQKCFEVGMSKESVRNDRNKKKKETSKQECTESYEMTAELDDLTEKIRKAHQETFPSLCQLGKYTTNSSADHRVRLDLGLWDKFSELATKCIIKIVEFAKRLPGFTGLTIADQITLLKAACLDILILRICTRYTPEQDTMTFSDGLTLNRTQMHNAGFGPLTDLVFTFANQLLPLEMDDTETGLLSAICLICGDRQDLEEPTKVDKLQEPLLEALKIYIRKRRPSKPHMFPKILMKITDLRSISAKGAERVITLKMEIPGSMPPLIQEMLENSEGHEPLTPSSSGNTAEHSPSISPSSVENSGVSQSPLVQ
T3 sequence (P13631 whole entry, looked up, one chain of several): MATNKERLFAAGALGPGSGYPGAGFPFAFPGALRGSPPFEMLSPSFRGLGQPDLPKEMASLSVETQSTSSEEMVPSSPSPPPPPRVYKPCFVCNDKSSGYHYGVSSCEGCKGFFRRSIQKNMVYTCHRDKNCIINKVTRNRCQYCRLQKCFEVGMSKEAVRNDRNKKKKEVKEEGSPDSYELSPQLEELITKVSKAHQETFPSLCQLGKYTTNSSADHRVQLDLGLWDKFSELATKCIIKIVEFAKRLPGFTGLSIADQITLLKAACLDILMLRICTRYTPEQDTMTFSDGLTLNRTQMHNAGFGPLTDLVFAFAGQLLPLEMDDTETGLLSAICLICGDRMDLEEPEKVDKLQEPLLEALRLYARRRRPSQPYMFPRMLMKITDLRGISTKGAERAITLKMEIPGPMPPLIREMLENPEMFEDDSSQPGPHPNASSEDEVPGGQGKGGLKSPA
Chain of CYP3A4 (P08684 whole entry): as the sequence (P08684 whole entry) above

Take `CC1(C)CCC(C)(C)c2cc(Sc3cccc(CC(=O)O)c3)ccc21`: the IC50 against Cytochrome P450 26B1 [1] and against Cytochrome P450 26A1 [2] was greater than 5 µM in each case.
For `CC1(C)CCC(C)(C)c2cc(C(=O)c3ccc(/C=C/C(=O)O)cc3)ccc21`, the IC50 against Cytochrome P450 26B1 [1] was greater than 5 µM; against Cytochrome P450 26A1 [2], 4.7 µM.
Turning to `CC1(C)CCC(C)(C)c2cc(Cc3ccc(CCC(=O)O)cc3)ccc21`, the IC50 is 1.7 µM on Cytochrome P450 26B1 [1] and 1.66 µM on Cytochrome P450 26A1 [2].
On Cytochrome P450 3A4, `CC1(C)CCC(C)(C)c2cc(C3(c4ccc(/C=C/C(=O)O)cc4)OCCO3)ccc21` showed an IC50 of 30 µM. For the same compound, at CYP2D6, testing at 10 µM gave an inhibition of 49%. Besides, the result in data set [3], in [4] and in data set [5] was inactive. At Cytochrome P450 26A1 [6], the Activity was 1.09 nM.
As to `CC1(C)CCC(C)(C)c2cc(C3(c4ccc5cc(C(=O)O)ccc5c4)SCCS3)ccc21`, on Cytochrome P450 26A1 [2], the IC50 came to 0.06 µM.
Consider `CC1(C)CCC(C)(C)c2cc(C(=O)c3ccc(C(=O)O)cc3)ccc21`, for which the IC50 at Cytochrome P450 26B1 [1] and on Cytochrome P450 26A1 [2] was greater than 25 µM in each case.
Regarding `CC1(C)CCC(C)(C)c2cc(C(O)COc3ccc(C(=O)O)cc3)ccc21` (stereo unspecified), the figures for the IC50 against Cytochrome P450 26B1 [1] and against Cytochrome P450 26A1 [2] were 1.4 µM and 2.8 µM, respectively.
Taken in the same sequence, the figures for `CC1(C)CCC(C)(C)c2cc(C(=O)COc3ccc(C(=O)O)cc3)ccc21` were 0.93 µM and 4 µM.
For `CC1(C)CCC(C)(C)c2cc(C3(c4ccc(C(=O)O)cc4)OCCO3)ccc21`, the inhibition at 20 µM on Cytochrome P450 26B1 [7] amounted to 59%.
As to `CC1(C)CCC(C)(C)c2cc(S(=O)(=O)c3ccc(CC(=O)O)cc3)ccc21`, the IC50 on Cytochrome P450 26B1 [1] and against Cytochrome P450 26A1 [2] was greater than 5 µM each time.
`CC1(C)CCC(C)(C)c2cc(C3(c4ccc(C(=O)O)cc4)SCCS3)ccc21`: inhibition against Cytochrome P450 26A1 [2] was half-maximal at 1.3 µM (IC50).
On to `CC1(C)CCC(C)(C)c2cc(C3(c4ccc(CCC(=O)O)cc4)SCCS3)ccc21`, for which the result in [3], in data set [4] and in data set [5] was inactive.
With `CC1(C)CCC(C)(C)c2cc(S(=O)(=O)c3cccc(CC(=O)O)c3)ccc21`, the half-inhibitory concentration (IC50) against Cytochrome P450 26B1 [1] and at Cytochrome P450 26A1 [2] was greater than 5 µM each time.
The compound `CC1(C)CCC(C)(C)c2cc(C3(c4ccc(/C=C/C(=O)O)cc4)SCCS3)ccc21` came in with an IC50 against Cytochrome P450 26A1 [2] greater than 10 µM.
For the compound `CC1(C)CCC(C)(C)c2cc(C(=O)c3ccc(CCC(=O)O)cc3)ccc21`, the IC50 against Cytochrome P450 26B1 [1] and against Cytochrome P450 26A1 [2] was greater than 5 µM in each case.
Regarding `CC1(C)CCC(C)(C)c2cc(C3(c4ccc(CCC(=O)O)cc4)OCCO3)ccc21`, the result in data set [3], in [4], in data set [8] and in data set [5] was inactive. On Cytochrome P450 26A1 [6], the Activity was found to be 0.27 nM. For the same compound, the Emax at CYP3A4 was determined as 40%.
With `CC1(C)CCC(C)(C)c2cc(Sc3ccc(CC(=O)O)cc3)ccc21`, the IC50 against Cytochrome P450 26B1 [1] was greater than 5 µM; on Cytochrome P450 26A1 [2] it was 10.6 µM.
Taken in the same sequence, the figures for `C=C(c1ccc(C(=O)O)cc1)c1cc2c(cc1C)C(C)(C)CCC2(C)C` [BEXAROTENE] were 5.9 µM and 13.5 µM.
For `CC1(C)CCC(C)(C)c2cc(/C(COc3ccc(C(=O)O)cc3)=N/O)ccc21`, in that order: 1.4 µM and 3.5 µM.
Taken in the same sequence, the figures for `CC1(C)CCC(C)(C)c2cc(S(=O)(=O)c3ccc(CCC(=O)O)cc3)ccc21` were 6.2 µM and greater than 5 µM.
With `CC1(C)CCC(C)(C)c2cc(C3(c4ccc5cc(C(=O)O)ccc5c4)OCCO3)ccc21`, the Ratio IC50 in the data set filed under Homo sapiens is 10.
